# Compound activity: PubChem, several laboratories
# The list is not random: actives were taken first. Their share in the collection is about 2.1%.
# EBI2 antag = EBI2 receptor antagonists, beta-arrestin recruitment, primary screen, cell-based, luminescence, 7a,25-OHC stimulation, uHTS | G-protein coupled receptor 183 (Homo sapiens), P32249 | inhibition, % at 5 µM | 7a,25-OHC stimulated | 360,000 tested, 0.81% active; in the data active means inhibition above about 38%;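 further: enzyme fragment complementation signal reports receptor beta-arrestin coupling in cells; 0% = agonist plus DMSO wells and 100% = wells without agonist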
# CXCR6 block = CXCR6 receptor inhibitors, primary screen, cell-based, beta-arrestin, luminescence, CHO-K1 PathHunter, 1536-well. inhibition, % at 20 µM. C-X-C chemokine receptor type 6 (Homo sapiens), O00574. 360,000 tested, 0.36% active; in the data active means inhibition above about 34%, passing the limit was not always enough;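 further: antagonist mode with CXCL16 agonist at 10 nM final; 0% = 10 nM CXCL16 with DMSO and 100% = unstimulated wells without agonist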
# APJ antagonist = antagonists of human apelin receptor APJ, primary screen, CHO-K1 cells, beta-arrestin complementation, luminescence. P35414. 330,000 tested, 0.32% active. inhibition, % at 20 µM;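 active means inhibition above about 40% at 20 µM, limit read from the data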;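 further: cells challenged with 10 nM apelin-13 agonist together with compound; plate controls were apelin-13 plus DMSO wells for no effect and DMSO wells lacking apelin-13 for full effect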
# Target sequence (P35414 whole entry, looked up): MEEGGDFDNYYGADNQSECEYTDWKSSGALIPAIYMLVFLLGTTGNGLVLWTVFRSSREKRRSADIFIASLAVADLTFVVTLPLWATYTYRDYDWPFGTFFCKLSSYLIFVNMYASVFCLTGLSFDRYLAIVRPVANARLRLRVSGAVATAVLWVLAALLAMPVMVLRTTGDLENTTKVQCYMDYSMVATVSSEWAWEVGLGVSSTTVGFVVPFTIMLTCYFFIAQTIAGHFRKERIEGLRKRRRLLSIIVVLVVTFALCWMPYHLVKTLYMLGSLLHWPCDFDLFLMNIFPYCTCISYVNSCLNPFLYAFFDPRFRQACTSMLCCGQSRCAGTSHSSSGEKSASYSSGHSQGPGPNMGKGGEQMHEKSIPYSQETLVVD
# APJ ag = agonists of human apelin receptor APJ, primary screen, CHO-K1 cells, PathHunter beta-arrestin, luminescence | AID 2520, 2010 | activation, % at 20 µM | 0% DMSO wells, 100% apelin | P35414 | 330,000 tested, 0.11% active;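 active means activation more than six SD over the plate average, tested at 20 µM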;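 further: 0% = DMSO alone and 100% = apelin-13 at 10 nM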
#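 Incubation: overnight seeding, 90 min compound at 25 °C, 1 h detection; test system: PathHunter CHO-K1 APJ (AGTRL-1) beta-arrestin reporter cells; amount: 1000 cells/well; doses: one dose, 20 µM compound, 1% DMSO; measured by: beta-gal luminescence; measure: agonist-driven arrestin binding to APJ; benchmarks: negative DMSO alone, positive Apelin-13 at 10 nM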
# HTR2A ag = mouse Htr2a agonists via beta-arrestin recruitment, primary screen, cell-based, luminescence; 5-hydroxytryptamine receptor 2A (Mus musculus), P35363; CHO-K1 mHTR2A beta-arrestin complementation; percent of 30 µM serotonin response; activation, % at 7.6 µM; 360,000 tested, 0.66% active; AID 624169, 2012;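 active means activation above a run cutoff, the mean activation of all tested compounds plus 3 SD, cut at about 14% in these data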;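 further: 0% = plate median of compound wells and 100% = 30 µM serotonin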
# CCR6 antag = CCR6 receptor antagonists, primary screen, cell-based, CHO-K1, luminescence, beta-arrestin, uHTS | C-C chemokine receptor type 6 (Homo sapiens), P51684 | CHO-K1 CCR6 PathHunter beta-arrestin, CCL20-stimulated | inhibition, % at 20 µM | 340,000 tested, 0.49% active;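 active means compounds whose inhibition of the agonist-driven luminescence signal at 20 µM reaches about 50%, limit read from the data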;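 further: cells stimulated with CCL20 at 14 nM final; plate controls were DMSO with CCL20 for no effect and DMSO without agonist for full effect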
# APJ antag conf = APJ antagonists blocking beta-arrestin recruitment, confirmation, cell-based, luminescence, single concentration, uHTS hits. antagonist mode. shares compounds with APJ antagonist. 950 tested, 66% active. inhibition, % at 20 µM; in the data active means inhibition above about 50%
# * = called active by the depositor; / = no result shown.
SMILES,EBI2 antag,CXCR6 block,APJ antagonist,APJ ag,HTR2A ag,CCR6 antag,APJ antag conf
c1ccc(Nc2ccccn2)cc1,-9,-4,-8,-1,-2,-1,/
C=CCN(c1ccc(C(=O)NCCCn2ccnc2)cc1)S(C)(=O)=O,3,-2,19,-1,-5,7,/
CCN(CC)c1ccc(/C=C2\SC(=O)N(C(C)C)C2=O)o1,56*,27,53*,5,3,47,-1
Oc1cccc2ccc(/C=C/c3ccccc3Cl)nc12,21,35,46*,-10,-18,45,82*
Cc1ccc2c(c1)nnn2C1CCN(CC(=O)NCCc2nc3ccccc3[nH]2)CC1,12,29,41*,-9,-5,57*,60*
COc1ccc(CNC(=O)CN(Cc2ccco2)C(=O)CNS(=O)(=O)c2ccc(F)cc2)cc1,-4,12,41*,1,5,8,-32
Cn1c(SCC(=O)NC(=O)Nc2ccccc2)nnc1-c1ccncc1,-1,-12,-13,2,2,-2,/
CNC(=O)CSc1nc2cccnc2n1-c1ccc(F)cc1,1,5,-5,0,-1,6,/
COc1ccc(/C=C/C(=O)Nc2ccc(C(N)=O)cc2)cc1OC,4,-3,2,1,2,-2,/
COc1ccc(NC(=O)c2sc3nc(N4CCOCC4)c4c(c3c2N)CCCC4)cc1,21,5,/,/,-1,/,/
CN(C)c1ccc(N=Nc2nc3ccccc3n2C)cc1,28,54*,48*,-10,-9,75*,108*
O=C(CSc1ncnc2c1cnn2-c1ccccc1)Nc1ccccc1,-1,0,54*,2,-3,11,27
COc1cccc(C(C(=O)NC(C)(C)C)N(C(=O)CCC(=O)Nc2cc(C)on2)c2ccc3c(c2)OCCO3)c1OC (stereo not drawn),-4,1,-3,-1,6,10,/
CC(C)C(=O)Nc1cccc(C(=O)OCC(=O)c2ccc(Cl)cc2Cl)c1,21,2,49*,-5,-3,36,50*
COc1cccc2sc(Nc3nc(-c4ccccn4)cs3)nc12,86*,37,52*,-7,-8,/,23
COC(=O)c1cc(=O)nc(NN=Cc2ccco2)s1,-9,17,/,/,0,/,/
CSC(=NCc1ccco1)NC#N,-14,4,44*,2,11,5,-1
Nc1ccc(-c2c3ccc(=O)cc-3oc3cc(O)ccc23)c(C(=O)O)c1,7,26,43*,-9,-8,39,66*
O=C(CN1C(=O)c2ccccc2C1=O)NCC(=O)OCC(=O)c1cccc([N+](=O)[O-])c1,16,24,70*,-9,-2,49,103*
CCCCNC(=O)C1(C)CCN1Cc1cc(C)ccc1C (stereo not drawn),3,2,/,/,-4,/,/
CC1=NN(C(N)=S)C(=O)C1N=Nc1ccc([N+](=O)[O-])cc1 (stereo not drawn),7,46*,50*,-10,2,75*,81*
CC1CC(=O)Nc2ccccc2N1S(=O)(=O)c1ccccc1 (stereo not drawn),1,-4,60*,3,-1,-3,45
CC(C)C[C@@H](CN1CCC[C@@H]1CN1C(=S)NC[C@@H]1Cc1ccccc1)N1C[C@H](Cc2ccc(O)cc2)N(CC2CCCCC2)C1=S,11,-11,/,/,4,/,/
O=C(NCc1ccncc1)c1ccc(OCc2ccccc2)cc1,8,-4,/,/,-6,-4,/
CC1(N=Cc2cc(Cl)ccc2O)COP(=O)(Nc2ccccc2)OC1 (stereo not drawn),-6,-1,/,/,2,5,/
SMILES,EBI2 antag,CXCR6 block,APJ antagonist,APJ ag,HTR2A ag,CCR6 antag,APJ antag conf
O=C(CNC(=O)c1ccco1)NCC(=O)OCC(=O)c1ccc(Cl)c([N+](=O)[O-])c1,12,58*,82*,-33,-12,89*,147*
O=C(CSc1nc2ccccc2o1)Nc1nncs1,3,-8,52*,-5,-4,-2,23
CCOC(=O)C(=O)/C(C#N)=C/Nc1ccc(F)cc1,-12,-3,-4,1,0,15,/
Cc1cc(NC(=O)c2c(F)cccc2F)n(-c2nc3ccccc3[nH]2)n1,15,5,44*,-9,2,27,5
Cn1cccc1/C=C(/C#N)C(N)=S,1,8,41*,-9,-3,29,58*
C=CCCN(Cc1ccccc1)S(=O)(=O)c1cc(Br)ccc1Br,19,8,10,-4,5,26,/
Cc1ccc(Cn2cc(CN3CC(N4CCN(Cc5cccc(C)c5)CC4)CS3(=O)=O)nn2)cc1 (stereo not drawn),4,8,/,/,5,/,/
CCOC(=O)C1CCN(c2nc(C)nc3c2oc2ccccc23)CC1,1,3,45*,-5,1,3,30
O=C(COC(=O)c1ccncc1)c1ccc(Cl)c(Cl)c1,-5,1,74*,-12,1,15,86*
CCN(C(=O)CSc1nc(N)cc(N)n1)C1CCS(=O)(=O)C1 (stereo not drawn),-8,2,-14,7,3,2,/
O=[N+]([O-])c1ccc(Cl)cc1Sc1cccc2cccnc12,5,2,8,-3,-5,-14,/
COc1cccc(OCc2nn3c(=O)c(-c4ccccc4)nnc3s2)c1,-13,6,/,/,-1,4,/
CC(C)(C)OC(=O)N1CCC(c2c(C(=O)NC3CC3)cnn2-c2ccc(Cl)cc2)CC1,-2,10,-17,0,0,15,/
Clc1ccc(-c2nn3c(-c4ccccc4)nnc3s2)cc1,8,-2,43*,-2,-2,10,16
Cc1noc(C)c1NC(=O)Nc1ccc2c(c1)C(=O)N([C@H](C)CO)C[C@H](C)[C@@H](CN(C)C(=O)Nc1ccc3c(c1)OCO3)O2,-9,2,7,-3,1,-2,/
COc1ccccc1S(=O)(=O)N(C)C[C@@H]1OCc2cnnn2CCCC(=O)N([C@H](C)CO)C[C@@H]1C,-12,1,/,/,-2,/,/
O=C1CCN(Cc2ccc(Br)cc2)CCN1[C@H](CO)Cc1ccccc1,6,25,45*,-5,5,19,30
